Source: ChEMBL document CHEMBL1124841, “Chalcones: a new class of antimitotic agents” (1990)

Tests used:
HeLa [1] = assay: In vitro antimitotic activity against HeLa cells after 1 hr exposure to the compound; type: functional, Homo sapiens
How it was run: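 HeLa cells exposed to compound for 1 h, washed in fresh medium, then kept 18 h in compound-free medium. Mitotic index (cells in mitosis/cells counted) scored as in the 6-h test. The reported equivalent dose (ED) is the concentration giving the same mitotic index as vinblastine at 0.06 µg/mL.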

HeLa [2] = assay: In vitro antimitotic activity against HeLa cells after 6 hours exposure; type: functional, Homo sapiens
How it was run: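 Asynchronous HeLa cells were exposed to compound continuously for 6 h. Mitotic index (cells in mitosis/cells counted) was scored on about 300 cells counted across three fields. The equivalent dose (ED) is the concentration giving the same mitotic index as the colchicine standard at 0.05 µg/mL.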

B16 [3] = assay: The ratio of survival time for treated divided by survival time of control x 100 at a dose of 100 mg/kg in B16 melanoma cells; type: functional, Mus musculus
How it was run: (§1)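 Mice inoculated ip on day 0 with 1 × 10^5 L1210 leukemia or B16 melanoma cells. Compounds given ip once daily on days 1-9, suspended or dissolved in 5% PVP. Survival time recorded and averaged per group. Value is mean survival of treated over control × 100.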

L1210 [4] = assay: The ratio of survival time for treated divided by survival time of control x 100 at a dose of 25 mg/kg in L1210 leukemia cells; type: functional, Mus musculus; how it was run: as §1
L1210 [5] = assay: The ratio of survival time for treated divided by survival time of control x 100 at a dose of 50 mg/kg in L1210 leukemia cells; type: functional, Mus musculus; how it was run: as §1
B16 [6] = assay: The ratio of survival time for treated divided by survival time of control x 100 at a dose of 25 mg/kg in B16 melanoma cells; type: functional, Mus musculus; how it was run: as §1
L1210 [7] = assay: The ratio of survival time for treated divided by survival time of control x 100 at a dose of 6.25 mg/kg in L1210 leukemia cells; type: functional, Mus musculus; how it was run: as §1
B16 [8] = assay: The ratio of survival time for treated divided by survival time of control x 100 at a dose of […] in B16 melanoma cells; type: functional, Mus musculus
L1210 [9] = assay: The ratio of survival time for treated divided by survival time of control x 100 at a dose of […] in L1210 leukemia cells; type: functional, Mus musculus
B16 [10] = assay: The ratio of survival time for treated divided by survival time of control x 100 at a dose of 0.2 mg/kg in B16 melanoma cells; type: functional, Mus musculus; how it was run: as §1
L1210 [11] = assay: The ratio of survival time for treated divided by survival time of control x 100 at a dose of 0.2 mg/kg in L1210 leukemia cells; type: functional, Mus musculus; how it was run: as §1

Row | Compound | ED (HeLa [2]) [µg/mL] | other results
1 | COc1ccc(OC)c(C(=O)/C=C/c2ccc(N(C)C)cc2)c1 | 0.0075 | ED (HeLa [1]): 1.5 µg/mL
2 | COc1ccc(C(=O)/C=C/c2ccc(N(C)C)cc2)cc1OC | 3.1 | –
3 | COc1cc(C(=O)/C=C/c2ccc(N(C)C)cc2)cc(OC)c1OC | 0.015 | ED (HeLa [1]): 12.5 µg/mL
4 | COc1ccc(C(=O)/C=C/c2cccs2)c(OC)c1OC | 3.1 | –
5 | COc1cc(C(=O)/C=C/c2ccco2)cc(OC)c1OC | 5 | –
6 | COc1cc(C(=O)/C=C/c2ccc(N)cc2)cc(OC)c1OC | 0.15 | –
7 | COc1ccc(C(=O)/C(Br)=C/c2ccc(N(C)C)cc2)c(OC)c1OC | 0.15 | T/C (B16 [3]): 192%; T/C (L1210 [4]): 145%; ED (HeLa [1]): 6.25 µg/mL; T/C (L1210 [5]): 140%
8 | COc1cc(C(=O)/C=C/c2ccc(C#N)cc2)cc(OC)c1OC | 3.1 | –
9 | COc1ccc(C(=O)/C=C/c2ccc(N(C)C)cc2C)c(OC)c1OC | 3.1 | –
10 | COc1ccc(OC)c(C(=O)/C(Br)=C/c2ccc(N(C)C)cc2)c1 | 0.0075 | –
11 | CC(=O)Nc1ccc(/C=C/C(=O)c2ccc(C(N)=O)cc2)cc1 | 3.1 | –
12 | CCN(CC)c1ccc(/C=C(\C)C(=O)c2cc(OC)c(OC)c(OC)c2)cc1 | 0.0075 | –
13 | COc1ccc(OC)c(C(=O)/C(Cl)=C/c2ccc(N(C)C)cc2)c1 | 0.015 | –
14 | COc1cc(C(=O)/C=C/c2ccccc2)cc(OC)c1OC | 0.15 | –
15 | CC(=O)Nc1ccc(/C=C/C(=O)c2ccc(C#N)cc2)cc1 | 25 | –
16 | CO/N=C(\C=C\c1ccc(N(C)C)cc1)c1cc(OC)c(OC)c(OC)c1 | 0.3 | –
17 | COc1cc(C(=O)/C(Br)=C/c2ccc(N(C)C)cc2)cc(OC)c1OC | 0.0038 | ED (HeLa [1]): 1.5 µg/mL
18 | COc1cc(C(=O)/C=C/c2ccc(SC)cc2)cc(OC)c1OC | 0.3 | –
19 | COc1ccccc1C(=O)/C=C/c1ccc(N(C)C)cc1 | 0.15 | ED (HeLa [1]): 6.25 µg/mL
20 | COc1cc(C(=O)/C=C/c2ccc(C(C)(C)C)cc2)cc(OC)c1OC | 2.5 | –
21 | CCN(CC)c1ccc(/C=C/C(=O)c2cc(OC)c(OC)c(OC)c2)cc1 | 0.0075 | –
22 | COc1cc(C(=O)/C=C/c2ccncc2)cc(OC)c1OC | 25 | –
23 | COc1cc(C(=O)/C=C(\C)c2ccccc2)cc(OC)c1OC | 3.1 | –
24 | COc1cc(C(=O)/C=C(\C)c2ccc(N)cc2)cc(OC)c1OC | 0.3 | –
25 | COc1ccc(OC)c(C(=O)/C=C/c2ccc(NC(C)=O)cc2)c1 | 6.25 | –

Row | Compound | ED (HeLa [2]) [µg/mL] | other results
26 | COC(=O)Nc1ccc(/C=C/C(=O)c2cc(OC)c(OC)c(OC)c2)cc1 | 3.1 | –
27 | CC(=O)Nc1ccc(/C=C/C(=O)c2cccc(Cl)c2)cc1 | >100 | –
28 | COc1ccc(C(=O)/C=C/c2ccc(NC(C)=O)cc2)c(OC)c1OC | 3.1 | –
29 | COc1cc(OC)c(C(=O)/C=C/c2ccc(NC(C)=O)cc2)c(OC)c1 | 3.1 | –
30 | CCN(CC)c1ccc(/C=C(\C)C(=O)c2ccc(OC)c(OC)c2OC)cc1 | 25 | –
31 | CCN(CC)c1ccc(/C=C/C(=O)c2ccc(OC)c(OC)c2OC)cc1 | 0.15 | –
32 | CCCCOc1ccc(/C=C/C(=O)c2cc(OC)c(OC)c(OC)c2)cc1 | >25 | –
33 | COc1cc(C(=O)/C=C/c2cccs2)cc(OC)c1OC | 3.1 | –
34 | COc1cc(C(=O)/C=C/c2ccc([S+](C)[O-])cc2)cc(OC)c1OC (stereo not given) | >100 | –
35 | COc1cc(C(=O)/C=C/c2ccc(N3CCOCC3)cc2)cc(OC)c1OC | 6.25 | –
36 | COc1cc(C(=O)/C=C/c2ccc(NC(C)=O)cc2)cc(OC)c1OC | 3.1 | –
37 | COc1ccc(C(=O)/C(C)=C/c2ccccc2)c(OC)c1OC | – | ED (HeLa [1]): 6.25 µg/mL
38 | CCOc1ccc(/C=C/C(=O)c2cc(OC)c(OC)c(OC)c2)cc1 | 0.15 | –
39 | COc1cc(C(=O)/C=C/c2ccccc2C(F)(F)F)cc(OC)c1OC | 100 | –
40 | COc1cc(C(=O)/C(C)=C/c2ccc(N(C)C)cc2)cc(OC)c1OC | 0.019 | ED (HeLa [1]): 0.3 µg/mL
41 | CC(=O)Nc1ccc(/C=C/C(=O)c2ccc(C(C)(C)C)cc2)cc1 | 0.25 | –
42 | COc1cc(C(=O)/C=C(\C)c2ccc(N(C)C)cc2)cc(OC)c1OC | >100 | –
43 | COc1cc(C(=O)/C=C/c2ccc(N(C)C)cc2C)cc(OC)c1OC | 0.0075 | –
44 | COc1cc(C(=O)/C=C/c2ccc([N+](=O)[O-])cc2)cc(OC)c1OC | 25 | –
45 | CC/C(=C\c1ccc(N(C)C)cc1)C(=O)c1ccc(OC)c(OC)c1OC | 0.15 | –
46 | COc1cc(C(=O)/C=C/c2cccc(NC(C)=O)c2)cc(OC)c1OC | >100 | –
47 | COc1cc(C(=O)/C=C/c2cccc(N(C)C)c2)cc(OC)c1OC | >100 | –
48 | COc1ccc(C(=O)/C(Cl)=C/c2ccc(N(C)C)cc2)c(OC)c1OC | 0.015 | –
49 | CCN(CC)c1ccc(/C=C(\C)C(=O)c2cc(OC)ccc2OC)cc1 | 0.15 | –
50 | COc1cc(C(=O)/C=C/C=C/c2ccc(N(C)C)cc2)cc(OC)c1OC | 3.1 | –

Row | Compound | ED (HeLa [2]) [µg/mL] | other results
51 | COc1ccc(C(=O)/C=C/c2ccc(NC(C)=O)cc2)cc1 | 3.1 | –
52 | CCc1cccc(C(=O)/C=C/c2ccc(NC(C)=O)cc2)c1 | >100 | –
53 | CCCCNc1ccc(/C=C/C(=O)c2cc(OC)c(OC)c(OC)c2)cc1 | 6.25 | –
54 | COc1ccc(C(=O)/C(C)=C/c2ccc(N(C)C)cc2)c(OC)c1OC | 1.5 | T/C (B16 [6]): 190%; T/C (L1210 [4]): 121%; T/C (L1210 [5]): 138%
55 | CC(=O)Nc1ccc(/C=C/C(=O)c2cccc(C(F)(F)F)c2)cc1 | 25 | –
56 | COc1cc(C(=O)/C=C/c2cccc(N)c2)cc(OC)c1OC | 0.15 | –
57 | COc1cc(C(=O)/C=C/c2cccc([N+](=O)[O-])c2)cc(OC)c1OC | >100 | –
58 | COc1cc(C(O)/C=C/c2ccc(N(C)C)cc2)cc(OC)c1OC (stereo not given) | 3.1 | –
59 | COc1cc(C(=O)CCc2ccc(N(C)C)cc2)cc(OC)c1OC | 3.1 | –
60 | COc1cc(C(=O)/C=C/c2ccc(N(C)C)cc2)cc(OC)c1O | 3.1 | –
61 | COc1ccc(C(=O)/C=C/c2ccc(N(C)C)cc2)c(OC)c1OC | 0.015 | –
62 | COc1ccc(C(=O)/C=C/c2ccc(N(C)C)cc2)c(OC)c1 | 6.25 | –
63 | COc1cc(/C=C/C(=O)c2ccccc2)cc(OC)c1OC | >25 | –
64 | COc1cc(C(=O)/C=C/c2ccc(Br)cc2)cc(OC)c1OC | 0.015 | –
65 | COc1cc(C(=O)/C(Cl)=C/c2ccc(N(C)C)cc2)cc(OC)c1OC | 3.1 | –
66 | COc1cc(C(=O)/C=C/c2ccc(F)cc2)cc(OC)c1OC | >25 | –
67 | COc1cc(C(=O)/C=C/c2ccc(OC(C)C)cc2)cc(OC)c1OC | >25 | –
68 | COc1cc(/C=C/C(=O)c2ccc(N(C)C)cc2)cc(OC)c1OC | 0.15 | –
69 | COc1cc(C(=O)C#Cc2ccccc2)cc(OC)c1OC | >6.25 | –
70 | COc1cc(C(=O)/C=C/c2ccc(C(F)(F)F)cc2)cc(OC)c1OC | 6.25 | –
71 | COc1ccc(OC)c(C(=O)/C(C)=C/c2ccc(N(C)C)cc2)c1 | 0.0038 | T/C (B16 [6]): 183%; T/C (L1210 [4]): 146%; T/C (L1210 [7]): 126%; T/C (B16 [8]): 146%; ED (HeLa [1]): 0.06 µg/mL; T/C (L1210 [9]): 137%; T/C (L1210 [5]): 154%
72 | O=C(/C=C/c1ccccc1)c1ccccc1 [CHALCONE] | 3.1 | –
73 | COc1cc2c(c(OC)c1OC)-c1ccc(OC)c(=O)cc1[C@@H](NC(C)=O)CC2 [COLCHICINE] | 0.05 | –
74 | CC[C@]1(O)C[C@@H]2CN(CCc3c([nH]c4ccccc34)[C@@](C(=O)OC)(c3cc4c(cc3OC)N(C)[C@H]3[C@@](O)(C(=O)OC)[C@H](OC(C)=O)[C@]5(CC)C=CCN6CC[C@]43[C@@H]65)C2)C1 [VINBLASTINE] | 0.0015 | T/C (B16 [10]): 180%; T/C (L1210 [11]): 140%
